Laboratory results as given in ChEMBL document CHEMBL5705905, “Pharmacological targeting of kinases MST1 and MST2 augments tissue repair and regeneration” (Sci Transl Med, 2016).
Activity calls are given as the source filed them. The rule behind the calls is not given here.

Tests used:
[1] = target: Ephrin type-A receptor 2 (Homo sapiens) (UniProt P29317); experiment: Inhibition of EPHA2 (unknown origin) assessed as remaining activity at 1 uM by Kinome scan method relative to control
[2] = target: Cyclin-dependent kinase 5 (Homo sapiens) (UniProt Q00535); experiment: Inhibition of CDK5 (unknown origin) assessed as remaining activity at 1 uM by Kinome scan method relative to control
Sequence of Cyclin-dependent kinase 5 (Homo sapiens) (Q00535 whole entry, looked up): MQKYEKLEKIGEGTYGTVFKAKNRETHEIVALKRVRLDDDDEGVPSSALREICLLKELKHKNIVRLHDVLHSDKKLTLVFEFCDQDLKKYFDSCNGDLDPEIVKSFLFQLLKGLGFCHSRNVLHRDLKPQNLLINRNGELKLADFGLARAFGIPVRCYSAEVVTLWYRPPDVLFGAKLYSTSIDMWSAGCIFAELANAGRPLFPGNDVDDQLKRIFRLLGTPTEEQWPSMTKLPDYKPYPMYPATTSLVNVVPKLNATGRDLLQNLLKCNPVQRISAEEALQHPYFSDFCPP
Method in brief: (§1)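 Active-site-dependent competition-binding profiling (KINOMEscan) at 1 μM against a 468-kinase panel; compound supplied from a 10 mM DMSO stock. Read-out is ctrl% = (test signal − positive control signal)/(negative control signal − positive control signal) × 100. DMSO is the negative control (100%) and a control compound the positive control (0%). Lower ctrl% means tighter binding.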

[3] = Acute toxicity in wild-type mouse assessed as low level in oval cell expansion by at 1 mg/kg,ip administrated daily for 2 months by immunohistochemical staining; format: organism-based; conditions: in vivo, 1460 h
[4] = target: MAP kinase-activated protein kinase 2 (Homo sapiens) (UniProt P49137); experiment: Inhibition of MAPKAPK2 (unknown origin) assessed as remaining activity at 1 uM by Kinome scan method relative to control
Sequence of MAP kinase-activated protein kinase 2 (Homo sapiens) (P49137 whole entry, looked up): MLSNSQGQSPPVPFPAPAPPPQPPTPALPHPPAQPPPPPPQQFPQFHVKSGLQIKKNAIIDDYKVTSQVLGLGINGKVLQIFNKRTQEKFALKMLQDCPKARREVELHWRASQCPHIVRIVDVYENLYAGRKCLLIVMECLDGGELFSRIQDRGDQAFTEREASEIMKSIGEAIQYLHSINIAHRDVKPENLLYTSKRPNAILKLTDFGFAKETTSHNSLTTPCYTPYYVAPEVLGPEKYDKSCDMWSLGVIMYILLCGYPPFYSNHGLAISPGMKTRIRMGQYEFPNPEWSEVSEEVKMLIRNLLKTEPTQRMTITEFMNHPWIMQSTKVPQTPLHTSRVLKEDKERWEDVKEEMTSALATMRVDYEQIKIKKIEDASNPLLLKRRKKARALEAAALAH

[5] = tested on: HepG2; experiment: Induction of apoptosis in human HepG2 cells assessed as late apoptosis cells at 3 uM by annexinV staining (Rvb =0.84 %); format: functional
[6] = target: Serine/threonine-protein kinase TAO2 (Homo sapiens, UniProt Q9UL54); experiment: Inhibition of TAOK2 (unknown origin) in presence of ATP by enzymatic assay
[7] = target: Ribosomal protein S6 kinase alpha-1 (Homo sapiens) (UniProt Q15418); experiment: Inhibition of C-terminal kinase domain RSK1 (unknown origin) assessed as remaining activity at 1 uM by Kinome scan method relative to control
Method in brief: (§2)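 Active-site-dependent competition-binding (KINOMEscan) panel of 468 kinases, test compound at 1 μM (from a 10 mM DMSO stock). Read-out is ctrl% = (test signal − positive control signal)/(negative control signal − positive control signal) × 100. DMSO is the negative control (100%) and a control compound is the positive control (0%). Lower ctrl% means tighter binding.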

[8] = Oral bioavailability in male Sprague-Dawley rat at 10 mg/kg measured for 24 hrs by LC-MS/MS analysis; format: ADME, organism-based; conditions: in vivo
[9] = target: Phosphatidylinositol 3-kinase catalytic subunit type 3 (Homo sapiens) (UniProt Q8NEB9); experiment: Inhibition of VPS34 (unknown origin) assessed as remaining activity at 1 uM by Kinome scan method relative to control
Sequence of Phosphatidylinositol 3-kinase catalytic subunit type 3 (Homo sapiens) (Q8NEB9 whole entry): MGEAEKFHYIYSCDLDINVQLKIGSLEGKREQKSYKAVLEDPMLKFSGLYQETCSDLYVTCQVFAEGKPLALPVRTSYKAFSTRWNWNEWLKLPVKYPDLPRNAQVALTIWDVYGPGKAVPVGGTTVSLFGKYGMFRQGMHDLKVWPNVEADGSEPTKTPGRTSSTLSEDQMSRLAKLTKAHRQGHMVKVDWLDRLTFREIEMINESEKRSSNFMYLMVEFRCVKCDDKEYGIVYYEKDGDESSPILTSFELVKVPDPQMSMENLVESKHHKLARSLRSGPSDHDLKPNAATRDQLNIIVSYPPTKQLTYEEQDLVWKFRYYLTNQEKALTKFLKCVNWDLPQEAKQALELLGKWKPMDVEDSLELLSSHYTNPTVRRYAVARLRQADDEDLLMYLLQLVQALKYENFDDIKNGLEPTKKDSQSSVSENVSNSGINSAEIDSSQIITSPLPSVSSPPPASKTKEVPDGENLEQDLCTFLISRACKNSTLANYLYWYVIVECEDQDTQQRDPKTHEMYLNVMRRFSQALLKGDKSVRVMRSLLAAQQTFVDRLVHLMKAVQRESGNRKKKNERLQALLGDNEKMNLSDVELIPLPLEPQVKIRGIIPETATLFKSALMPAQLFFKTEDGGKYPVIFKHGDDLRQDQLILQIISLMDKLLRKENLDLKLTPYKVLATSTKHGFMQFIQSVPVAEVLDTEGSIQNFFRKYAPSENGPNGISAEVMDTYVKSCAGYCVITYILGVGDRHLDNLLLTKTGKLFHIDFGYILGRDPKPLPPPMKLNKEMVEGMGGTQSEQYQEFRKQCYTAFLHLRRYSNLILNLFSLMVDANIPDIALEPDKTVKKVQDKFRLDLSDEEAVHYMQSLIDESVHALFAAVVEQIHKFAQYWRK

[10] = target: CDK4/Cyclin D3 (Homo sapiens) (UniProt P11802+P30281); experiment: Inhibition of CDK4/cyclinD3 (unknown origin) assessed as remaining activity at 1 uM by Kinome scan method relative to control; format: protein-complex assay; method in brief: as §1
[11] = tested on: Tyrosine-protein kinase ABL1 (Homo sapiens), P00519 [Q252H]; experiment: Inhibition of ABL1 Q252H mutant (unknown origin) assessed as remaining activity at 1 uM by Kinome scan method relative to control; method in brief: as §2
[12] = target: Ephrin type-A receptor 5 (Homo sapiens) (UniProt P54756); experiment: Inhibition of EPHA5 (unknown origin) assessed as remaining activity at 1 uM by Kinome scan method relative to control
[13] = target: Phosphatidylinositol 4-phosphate 3-kinase C2 domain-containing subunit beta (Homo sapiens) (UniProt O00750); experiment: Inhibition of PIK3C2B (unknown origin) assessed as remaining activity at 1 uM by Kinome scan method relative to control
[14] = target: MAP kinase-activated protein kinase 5 (Homo sapiens) (UniProt Q8IW41); experiment: Inhibition of MAPKAPK5 (unknown origin) assessed as remaining activity at 1 uM by Kinome scan method relative to control
[15] = target: Macrophage colony-stimulating factor 1 receptor (Homo sapiens) (UniProt P07333); experiment: Inhibition of CSF1R-autoinhibited (unknown origin) assessed as remaining activity at 1 uM by Kinome scan method relative to control; method in brief: as §1
Sequence of Macrophage colony-stimulating factor 1 receptor (Homo sapiens) (P07333 whole entry): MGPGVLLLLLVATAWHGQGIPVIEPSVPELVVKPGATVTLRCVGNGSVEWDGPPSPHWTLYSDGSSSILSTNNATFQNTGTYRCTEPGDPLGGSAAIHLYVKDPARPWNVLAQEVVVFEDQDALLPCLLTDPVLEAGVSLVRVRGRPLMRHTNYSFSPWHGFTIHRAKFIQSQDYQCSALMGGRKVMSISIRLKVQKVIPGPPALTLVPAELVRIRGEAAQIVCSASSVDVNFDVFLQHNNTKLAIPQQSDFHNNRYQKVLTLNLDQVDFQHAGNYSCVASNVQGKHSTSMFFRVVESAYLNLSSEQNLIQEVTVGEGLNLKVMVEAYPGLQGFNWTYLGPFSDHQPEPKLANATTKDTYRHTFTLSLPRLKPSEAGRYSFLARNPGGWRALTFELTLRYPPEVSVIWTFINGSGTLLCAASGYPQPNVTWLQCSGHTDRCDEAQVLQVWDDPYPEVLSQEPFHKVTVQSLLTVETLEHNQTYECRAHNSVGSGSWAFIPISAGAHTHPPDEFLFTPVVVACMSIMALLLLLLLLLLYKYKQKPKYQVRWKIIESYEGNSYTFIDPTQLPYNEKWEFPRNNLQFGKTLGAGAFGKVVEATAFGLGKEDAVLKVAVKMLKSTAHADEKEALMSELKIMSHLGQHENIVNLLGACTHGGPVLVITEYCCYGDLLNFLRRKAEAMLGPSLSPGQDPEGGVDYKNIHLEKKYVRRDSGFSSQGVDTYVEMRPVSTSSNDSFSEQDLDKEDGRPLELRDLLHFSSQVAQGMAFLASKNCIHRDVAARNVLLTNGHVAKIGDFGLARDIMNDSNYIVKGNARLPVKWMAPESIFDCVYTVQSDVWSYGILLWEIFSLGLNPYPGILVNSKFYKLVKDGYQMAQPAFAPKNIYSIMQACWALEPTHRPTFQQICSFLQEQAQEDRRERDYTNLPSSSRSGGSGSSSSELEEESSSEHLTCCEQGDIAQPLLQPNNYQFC

[16] = target: Tyrosine-protein kinase receptor UFO (Homo sapiens) (UniProt P30530); experiment: Inhibition of AXL (unknown origin) assessed as remaining activity at 1 uM by Kinome scan method relative to control; method in brief: as §2
[17] = target: T1, Serine/threonine-protein kinase 3 (Homo sapiens, UniProt Q13188); experiment: Inhibition of recombinant His-tagged full-length MST2 (unknown origin) expressing in Escherichia coli assessed as MOB1a phosphorylation level incubated for 30 min in the presence of 300 uM ATP by immunoblot analysis
T1 sequence (Q13188 whole entry): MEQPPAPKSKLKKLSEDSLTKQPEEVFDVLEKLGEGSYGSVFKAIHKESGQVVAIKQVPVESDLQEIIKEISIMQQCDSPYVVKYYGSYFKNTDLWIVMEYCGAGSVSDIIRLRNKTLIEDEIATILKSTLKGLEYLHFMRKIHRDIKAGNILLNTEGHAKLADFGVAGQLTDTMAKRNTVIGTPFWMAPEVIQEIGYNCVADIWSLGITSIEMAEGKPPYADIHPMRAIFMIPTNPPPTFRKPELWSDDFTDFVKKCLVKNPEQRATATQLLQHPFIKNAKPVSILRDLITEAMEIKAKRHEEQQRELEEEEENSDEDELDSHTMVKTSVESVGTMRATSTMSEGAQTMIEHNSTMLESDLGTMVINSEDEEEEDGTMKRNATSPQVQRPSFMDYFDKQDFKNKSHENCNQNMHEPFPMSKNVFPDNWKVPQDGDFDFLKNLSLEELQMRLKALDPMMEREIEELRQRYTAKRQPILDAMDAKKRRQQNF

[18] = target: Casein kinase I isoform delta (Homo sapiens) (UniProt P48730); experiment: Inhibition of CSNK1D (unknown origin) assessed as remaining activity at 1 uM by Kinome scan method relative to control; method in brief: as §1
Sequence of Casein kinase I isoform delta (Homo sapiens) (P48730 whole entry, looked up, canonical isoform): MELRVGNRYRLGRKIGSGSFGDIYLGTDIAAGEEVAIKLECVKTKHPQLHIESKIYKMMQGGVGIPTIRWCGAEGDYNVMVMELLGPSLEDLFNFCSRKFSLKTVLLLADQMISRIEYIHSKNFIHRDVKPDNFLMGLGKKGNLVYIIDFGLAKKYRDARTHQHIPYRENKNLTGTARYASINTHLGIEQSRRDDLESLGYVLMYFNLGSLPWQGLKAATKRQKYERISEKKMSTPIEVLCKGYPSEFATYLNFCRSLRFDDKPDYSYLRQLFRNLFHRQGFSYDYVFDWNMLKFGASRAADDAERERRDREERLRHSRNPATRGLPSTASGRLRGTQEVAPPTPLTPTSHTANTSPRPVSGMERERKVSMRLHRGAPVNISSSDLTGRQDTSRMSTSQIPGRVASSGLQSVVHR

[19] = target: Protein kinase C epsilon type (Homo sapiens) (UniProt Q02156); experiment: Inhibition of PRKCE (unknown origin) assessed as remaining activity at 1 uM by Kinome scan method relative to control
[20] = target: RAC-gamma serine/threonine-protein kinase (Homo sapiens) (UniProt Q9Y243); experiment: Inhibition of AKT3 (unknown origin) assessed as remaining activity at 1 uM by Kinome scan method relative to control; method in brief: as §2
[21] = target: Mitogen-activated protein kinase kinase kinase 7 (Homo sapiens) (UniProt O43318); experiment: Inhibition of TAK1 (unknown origin) assessed as remaining activity at 1 uM by Kinome scan method relative to control
[22] = target: Vascular endothelial growth factor receptor 1 (Homo sapiens) (UniProt P17948); experiment: Inhibition of FLT1 (unknown origin) assessed as remaining activity at 1 uM by Kinome scan method relative to control
[23] = tested on: Mus musculus; experiment: Protection against CCl4-induced mouse assessed as low dead cells at 1 mg/kg, ip administration daily for 10 days by TUNEL staining; format: functional, organism-based; conditions: Liver, time 10.0 day
[24] = target: Protein kinase C iota type (Homo sapiens) (UniProt P41743); experiment: Inhibition of PRKCI (unknown origin) assessed as remaining activity at 1 uM by Kinome scan method relative to control
[25] = target: Serine/threonine-protein kinase PLK4 (Homo sapiens) (UniProt O00444); experiment: Inhibition of PLK4 (unknown origin) assessed as remaining activity at 1 uM by Kinome scan method relative to control
Sequence of Serine/threonine-protein kinase PLK4 (Homo sapiens) (O00444 whole entry): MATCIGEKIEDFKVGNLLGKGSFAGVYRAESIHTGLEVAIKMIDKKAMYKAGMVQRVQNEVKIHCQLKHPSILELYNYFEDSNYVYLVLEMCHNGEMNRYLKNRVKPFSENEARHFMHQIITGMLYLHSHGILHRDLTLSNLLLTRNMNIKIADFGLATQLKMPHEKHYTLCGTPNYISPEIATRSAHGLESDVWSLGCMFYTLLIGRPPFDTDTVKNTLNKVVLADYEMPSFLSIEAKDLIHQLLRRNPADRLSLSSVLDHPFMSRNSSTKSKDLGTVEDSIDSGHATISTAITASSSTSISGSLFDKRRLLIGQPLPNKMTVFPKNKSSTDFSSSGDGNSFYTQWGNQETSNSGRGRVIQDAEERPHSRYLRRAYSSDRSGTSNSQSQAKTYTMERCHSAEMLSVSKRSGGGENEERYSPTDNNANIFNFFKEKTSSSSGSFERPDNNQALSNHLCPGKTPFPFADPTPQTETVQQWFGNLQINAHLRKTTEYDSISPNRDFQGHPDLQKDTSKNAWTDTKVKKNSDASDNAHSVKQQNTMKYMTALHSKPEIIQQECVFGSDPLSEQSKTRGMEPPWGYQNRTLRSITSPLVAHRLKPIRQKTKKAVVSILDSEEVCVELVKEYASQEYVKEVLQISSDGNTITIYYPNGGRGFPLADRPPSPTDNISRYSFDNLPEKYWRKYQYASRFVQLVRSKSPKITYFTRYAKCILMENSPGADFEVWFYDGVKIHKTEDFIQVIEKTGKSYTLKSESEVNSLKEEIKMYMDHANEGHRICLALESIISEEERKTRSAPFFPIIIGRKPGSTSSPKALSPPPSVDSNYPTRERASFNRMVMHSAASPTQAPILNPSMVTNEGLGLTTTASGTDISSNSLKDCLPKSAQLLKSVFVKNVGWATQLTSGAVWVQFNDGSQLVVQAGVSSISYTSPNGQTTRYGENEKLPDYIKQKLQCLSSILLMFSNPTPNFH

Sequence of Ephrin type-A receptor 2 (Homo sapiens) (P29317 whole entry): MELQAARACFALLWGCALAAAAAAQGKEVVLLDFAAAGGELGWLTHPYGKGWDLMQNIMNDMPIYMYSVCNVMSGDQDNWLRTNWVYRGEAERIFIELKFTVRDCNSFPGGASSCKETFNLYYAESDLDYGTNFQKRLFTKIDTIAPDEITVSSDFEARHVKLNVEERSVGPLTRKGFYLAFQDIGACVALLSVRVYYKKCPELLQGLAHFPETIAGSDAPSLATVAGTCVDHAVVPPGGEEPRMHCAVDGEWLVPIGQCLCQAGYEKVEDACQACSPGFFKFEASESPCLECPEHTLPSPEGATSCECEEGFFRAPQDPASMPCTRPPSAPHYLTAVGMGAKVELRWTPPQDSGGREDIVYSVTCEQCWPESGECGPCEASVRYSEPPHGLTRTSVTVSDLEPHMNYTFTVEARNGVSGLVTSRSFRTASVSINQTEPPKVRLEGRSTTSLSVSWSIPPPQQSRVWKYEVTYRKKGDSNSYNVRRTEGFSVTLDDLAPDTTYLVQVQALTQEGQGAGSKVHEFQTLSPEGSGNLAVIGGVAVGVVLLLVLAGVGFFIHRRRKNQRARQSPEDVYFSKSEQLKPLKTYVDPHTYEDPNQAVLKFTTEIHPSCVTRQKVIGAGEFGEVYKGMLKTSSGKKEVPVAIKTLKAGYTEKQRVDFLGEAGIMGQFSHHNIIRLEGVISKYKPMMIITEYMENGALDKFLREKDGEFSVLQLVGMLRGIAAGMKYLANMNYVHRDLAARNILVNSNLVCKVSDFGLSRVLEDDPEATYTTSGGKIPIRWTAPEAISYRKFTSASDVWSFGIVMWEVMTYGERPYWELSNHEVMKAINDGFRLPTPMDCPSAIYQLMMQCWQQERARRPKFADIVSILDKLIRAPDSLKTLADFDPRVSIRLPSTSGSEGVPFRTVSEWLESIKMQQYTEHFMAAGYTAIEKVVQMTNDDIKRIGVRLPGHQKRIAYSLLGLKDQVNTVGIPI

CN1C(=O)c2sccc2N(C)c2nc(Nc3ccc(S(N)(=O)=O)cc3)ncc21
Activity [1]: 99%
Activity [2]: 94%
Activity [3]: Toxic
Activity [4]: 91%
Activity [5]: 0.96%
IC50 [6]: 134 nM
Activity [7]: 100%
bioavailability [8]: 39.5%
Activity [9]: 79%
Activity [10]: 100%
Activity [11]: 15%
Activity [12]: 100%
Activity [13]: 100%
Activity [14]: 91%
Activity [15]: 87%
Activity [16]: 86%
IC50 [17]: 1500 nM
Activity [18]: 90%
Activity [19]: 98%
Activity [20]: 98%
Activity [21]: 71%
Activity [22]: 84%
Activity [23]: Active
Activity [24]: 94%
Activity [25]: 14%
